Data as given in ChEMBL document CHEMBL4138048, “Synthesis of substituted 2H-benzo[e]indazole-9-carboxylate as a potent antihyperglycemic agent that may act through IRS-1, Akt and GSK-3β pathways” (Medchemcomm, 2017).
Activity calls are given as the source filed them. No cut-off for these calls is given here.

Legend:
Mus musculus [1] = experiment: Antihyperglycemic activity in db/db mouse assessed as increase in HDL-C level at 30 mg/kg, po qd for 15 days; format: functional
In short: (§1)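 db/db mice given 3, 10 or 30 mg/kg orally once a day for 15 consecutive days, alongside vehicle controls. Serum triglyceride, total cholesterol, HDL-C and insulin measured, along with fasting blood glucose. Expressed as mean % change in 5 animals per group versus control.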

Mus musculus [2] = experiment: Antihyperglycemic activity in db/db mouse assessed as reduction in fasting blood glucose level at 10 mg/kg, po qd for 15 days; format: functional; set-up: scale not given: the % may be the effect or the level left; in short: as §1
Mus musculus [3] = experiment: Antihyperglycemic activity in db/db mouse assessed as reduction in fasting blood glucose level at 3 to 30 mg/kg, po qd for 15 days; format: functional, organism-based; in short: as §1
L6 [4] = experiment: Stimulation of [3H]2-deoxyglucose uptake in rat L6 cells at 10 uM incubated for 16 hrs by scintillation counting method; format: functional, cell-based
In short: (§2)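 L6 myotubes incubated with the compound […]; insulin at 100 nM for 20 min served as the positive control. Uptake of ³H-2-deoxyglucose measured and expressed as fold stimulation relative to the control condition.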

Mus musculus [5] = experiment: Antihyperglycemic activity in db/db mouse assessed as improvement on glucose tolerance by measuring blood glucose AUC level at 3 to 30 mg/kg, po qd for 15 days by oral glucose tolerance test; format: functional, organism-based
In short: (§3)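 db/db mice dosed orally once daily for 15 consecutive days at 3, 10 or 30 mg/kg, with vehicle controls and pioglitazone at 10 mg/kg. Oral glucose tolerance tests on day 10 and day 15. Overall improvement in glucose tolerance calculated against vehicle control. Mean % change in 5 animals per group.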

L6 [6] = experiment: Cytotoxicity in rat L6 cells assessed as reduction in cell viability at 1 to 50 uM by MTT assay; format: cell-based; conditions: l6, 50 µM
Mus musculus [7] = experiment: Antihyperglycemic activity in db/db mouse assessed as increase in HDL-C level at 10 mg/kg, po qd for 15 days; format: functional; in short: as §1
Rattus norvegicus [8] = experiment: Antihyperglycemic activity in albino Wistar rat assessed as inhibition of postprandial hyperglycemia at 100 mg/kg, po dosed 30 mins before sucrose load and measured 30 to 120 mins post sucrose injection by glucometry; format: functional
In short: (§4)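 Normal albino rats given an oral sucrose load, with a single oral dose of 100 mg/kg b.wt. Blood glucose profile followed after the load, and glucose AUC taken over 0–2 h. Percent inhibition of the postprandial rise in blood glucose calculated against control. Mean % change in 5 animals per group.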

Mus musculus [9] = experiment: Antihyperglycemic activity in db/db mouse assessed as reduction in cholesterol level at 30 mg/kg, po qd for 15 days; format: functional; set-up: scale not given: the % may be the effect or the level left; in short: as §1
Mus musculus [10] = experiment: Antihyperglycemic activity in db/db mouse assessed as reduction in blood glucose level at 3 to 30 mg/kg, po qd for 15 days by oral glucose tolerance test; format: functional, organism-based
In short: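 Type 2 diabetic db/db mice dosed orally once a day for 15 days at 3, 10 or 30 mg/kg, with pioglitazone at 10 mg/kg as standard. Blood glucose measured daily and profile compared with vehicle-treated animals. Mean % change in 5 animals per group.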

Mus musculus [11] = experiment: Toxicity in db/db mouse assessed as effect on body weight level at 3 to 30 mg/kg, po qd for 15 days by oral glucose tolerance test; format: organism-based; conditions: in vivo, 360 h
Mus musculus [12] = experiment: Antihyperglycemic activity in db/db mouse assessed as improvement on glucose tolerance by measuring blood glucose AUC level at 10 mg/kg, po qd for 15 days by oral glucose tolerance test; format: functional; in short: as §3
Mus musculus [13] = experiment: Antihyperglycemic activity in db/db mouse assessed as reduction in triglyceride level at 10 mg/kg, po qd for 15 days; format: functional; set-up: scale not given: the % may be the effect or the level left; in short: as §1
Rattus norvegicus [14] = experiment: Antihyperglycemic activity in Sprague-Dawley rat model of STZ-induced diabetes assessed as improvement on glucose tolerance at 100 mg/kg, po dosed 30 mins before sucrose load and measured after 5 hrs post sucrose load by glucometry; format: functional
In short: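 Sucrose-challenged streptozotocin-induced diabetic rats, single oral dose of 100 mg/kg b.wt. Blood glucose profile followed after sucrose load, and glucose AUC taken over 0–24 h. Percent improvement in glucose tolerance calculated at 5 h post sucrose load. Values are mean % change in 5 animals per group, compared with control.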

Mus musculus [15] = experiment: Antihyperglycemic activity in db/db mouse assessed as improvement on glucose tolerance by measuring blood glucose AUC level at 3 mg/kg, po qd for 10 days by oral glucose tolerance test; format: functional; in short: as §3
Mus musculus [16] = experiment: Antihyperglycemic activity in db/db mouse assessed as reduction in triglyceride level at 30 mg/kg, po qd for 15 days; format: functional; set-up: scale not given: the % may be the effect or the level left; in short: as §1
Rattus norvegicus [17] = experiment: Antihyperglycemic activity in albino Wistar rat assessed as reduction in blodd glucose level at 100 mg/kg, po dosed 30 mins before sucrose load and measured 30 to 120 mins post sucrose injection by glucometry; format: functional, organism-based; in short: as §4
Mus musculus [18] = experiment: Antihyperglycemic activity in db/db mouse assessed as improvement on glucose tolerance by measuring blood glucose AUC level at 3 to 30 mg/kg, po qd for 10 days by oral glucose tolerance test; format: functional, organism-based; in short: as §3
[19] = molecular target: T1, Tyrosine-protein phosphatase non-receptor type 1 (Rattus norvegicus) (UniProt P20417); experiment: Inhibition of PTP1B in rat L6 cells assessed as increase in insulin-stimulated IRS1 tyrosine phosphorylation pre-incubated for 16 hrs before insulin stimulation for 10 mins by Western blot method; format: cell-based
T1 sequence (whole entry): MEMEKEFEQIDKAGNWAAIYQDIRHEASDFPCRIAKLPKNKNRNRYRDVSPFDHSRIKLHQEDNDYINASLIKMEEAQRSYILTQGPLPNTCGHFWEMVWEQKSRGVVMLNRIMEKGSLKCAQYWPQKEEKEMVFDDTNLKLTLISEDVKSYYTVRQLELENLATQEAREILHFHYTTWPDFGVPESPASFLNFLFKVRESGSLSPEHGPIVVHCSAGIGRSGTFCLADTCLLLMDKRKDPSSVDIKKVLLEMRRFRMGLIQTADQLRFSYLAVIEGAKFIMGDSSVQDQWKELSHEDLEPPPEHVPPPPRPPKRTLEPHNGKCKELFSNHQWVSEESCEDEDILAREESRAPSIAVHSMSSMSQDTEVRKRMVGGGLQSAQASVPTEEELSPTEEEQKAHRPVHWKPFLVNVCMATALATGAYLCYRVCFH
In short: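 L6 myotubes treated for 16 h with the compound at the indicated concentrations, then stimulated with insulin (100 nM) for 10 min. Cells lysed and analysed by western blot. Densitometry of p-IRS-1, p-AKT and p-GSK, each relative to its total form. Compared with control and with insulin-treated control.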

Mus musculus [20] = experiment: Antihyperglycemic activity in db/db mouse assessed as improvement on glucose tolerance by measuring blood glucose AUC level at 3 mg/kg, po qd for 15 days by oral glucose tolerance test; format: functional; in short: as §3
L6 [21] = experiment: Stimulation of [3H]2-deoxyglucose uptake in rat L6 cells at 10 uM incubated for 16 hrs by scintillation counting method relative to untreated control; format: functional; in short: as §2
Mus musculus [22] = experiment: Antihyperglycemic activity in db/db mouse assessed as reduction in insulin level at 10 mg/kg, po qd for 15 days; format: functional; set-up: scale not given: the % may be the effect or the level left; in short: as §1

inhibition [19]: Dose-dependent effect
SMILES: COC(=O)c1c(SC)cc(-c2ccc(C)cc2)c2c1-c1cn(-c3ccccc3)nc1CC2
Activity (Mus musculus [1]): 20.5% | Activity (Mus musculus [2]): 14.1% | Activity (Mus musculus [3]): Dose-dependent effect | Activity (L6 [4]): Active | Activity (Mus musculus [5]): Dose-dependent effect | Activity (L6 [6]): Non-Toxic | Activity (Mus musculus [7]): 10.9% | inhibition in vivo at 100 mg/kg (Rattus norvegicus [8]): 35.8% | Activity (Mus musculus [9]): 22.7% | Activity (Mus musculus [10]): Dose-dependent effect | Activity (Mus musculus [11]): Non-Toxic | Activity (Mus musculus [12]): 20.1% | Activity (Mus musculus [13]): 13.2% | Activity (Rattus norvegicus [14]): 23.1% | Activity (Mus musculus [15]): 7.84% | Activity (Mus musculus [16]): 18.2% | Activity (Rattus norvegicus [17]): Active | Activity (Mus musculus [18]): Dose-dependent effect | Activity (Mus musculus [20]): 13.2% | fold change (FC) (L6 [21]): 2 | Activity (Mus musculus [22]): 17.7%
